The source of these data is ChEMBL document CHEMBL1770122, “Synthesis, antibacterial and antimycobacterial activities of some new 4-aryl/heteroaryl-2,6-dimethyl-3,5-bis-N-(aryl)-carbamoyl-1,4-dihydropyridines” (2011).

Converted amounts (≈) assume the structure as drawn.

The experiment has as its system Mycobacterium tuberculosis. Briefly: Antimicrobial activity against multidrug-resistant Mycobacterium tuberculosis C110/09 after 4 weeks. It counts as functional. The following applies: C110/09, 672 h. The gist of the method:
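L-J proportion method against an MDR clinical isolate resistant to rifampicin, pyrazinamide and isoniazid. Drug in 64, 128 and 256 µg mL-1 dilutions in LJ medium slants, set overnight. Inoculated with 4 mg mL-1 suspension by 3 mm loop, 37 °C, 4 weeks. MIC is the lowest concentration fully inhibiting growth, by CFU versus controls (medium, inoculated, DMSO). Three independent determinations.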
Take `CCc1ccc(C2C(C(=O)Nc3ccccc3)=C(C)NC(C)=C2C(=O)Nc2ccccc2)cc1`: the MIC – broadly, the lowest concentration found to suppress growth – is greater than 256 µg/mL.

Compound `CC1=C(C(=O)Nc2ccc(C)cc2)C(c2ccccn2)C(C(=O)Nc2ccc(C)cc2)=C(C)N1` displayed an MIC greater than 256 µg/mL. The figure for `CC1=C(C(=O)Nc2ccc(C)cc2)C(c2ccc[nH]2)C(C(=O)Nc2ccc(C)cc2)=C(C)N1` is 128 µg/mL (≈ 291 µM). The figure for `CC1=C(C(=O)Nc2ccccc2C)C(c2ccccn2)C(C(=O)Nc2ccccc2C)=C(C)N1` is 256 µg/mL (≈ 566 µM); for `NC(=O)c1cnccn1` [PYRAZINAMIDE] it is 128 µg/mL (≈ 1040 µM).
